# Laboratory results as given in ChEMBL document CHEMBL1139317, “Design, synthesis and biological evaluation of novel bicyclo[1.1.1]pentane-based omega-acidic amino acids as glutamate receptors ligands” (Bioorg Med Chem, 2009).
# Activity calls are given as the source filed them. No cut-off for these calls is given here.
# Experiments:
# Rattus norvegicus = species on record: Rattus norvegicus; test: Agonist activity at NMDA receptor in rat cortical membranes up to 1 mM by [3H]MK801 binding assay; type: cell membranes
# Procedure, shortened: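 [3H]MK801 binding to rat cortical membranes; agonist action read as potentiation of [3H]MK801 binding relative to basal, with glutamate/glycine as reference stimulants of binding.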
# [1] = Displacement of [3H]kainic acid from kainate receptor in rat brain membranes; type: cell membranes
# [2] = molecular target: Metabotropic glutamate receptor 4 (Homo sapiens, UniProt Q14833); test: Displacement of [3H]L-AP4 from human mGluR4 receptor expressed in BHK cells
# [3] = molecular target: T1, Glutamate NMDA receptor (Rattus norvegicus) (UniProt P35439+Q00959+Q00960+Q00961+Q62645+Q8VHN2+Q9R1M7); details: Brain, Brain membranes
# [4] = molecular target: Metabotropic glutamate receptor 2 (Homo sapiens, UniProt Q14416); test: Displacement of [3H]LY341495 from human mGluR2 receptor expressed in BHK cells
# [5] = molecular target: Metabotropic glutamate receptor 5 (Homo sapiens, UniProt P41594); test: Displacement of [3H]Quisqualate from human mGluR5 receptor expressed in BHK cells; type: cell-based
# [6] = Displacement of [3H]AMPA from AMPA receptor in rat brain membranes; type: cell membranes
# [7] = molecular target: Metabotropic glutamate receptor 1 (Homo sapiens, UniProt Q13255); test: Displacement of [3H]Quisqualate from human mGluR1A receptor expressed in BHK cells; type: cell-based
# [8] = molecular target: T1, Glutamate NMDA receptor (Rattus norvegicus); test: Antagonist activity at NMDA receptor in rat cortical membranes assessed as inhibition of [3H]MK801 binding in presence of glutamate and glycine; type: cell membranes
# Chain of Metabotropic glutamate receptor 1 (Q13255 whole entry): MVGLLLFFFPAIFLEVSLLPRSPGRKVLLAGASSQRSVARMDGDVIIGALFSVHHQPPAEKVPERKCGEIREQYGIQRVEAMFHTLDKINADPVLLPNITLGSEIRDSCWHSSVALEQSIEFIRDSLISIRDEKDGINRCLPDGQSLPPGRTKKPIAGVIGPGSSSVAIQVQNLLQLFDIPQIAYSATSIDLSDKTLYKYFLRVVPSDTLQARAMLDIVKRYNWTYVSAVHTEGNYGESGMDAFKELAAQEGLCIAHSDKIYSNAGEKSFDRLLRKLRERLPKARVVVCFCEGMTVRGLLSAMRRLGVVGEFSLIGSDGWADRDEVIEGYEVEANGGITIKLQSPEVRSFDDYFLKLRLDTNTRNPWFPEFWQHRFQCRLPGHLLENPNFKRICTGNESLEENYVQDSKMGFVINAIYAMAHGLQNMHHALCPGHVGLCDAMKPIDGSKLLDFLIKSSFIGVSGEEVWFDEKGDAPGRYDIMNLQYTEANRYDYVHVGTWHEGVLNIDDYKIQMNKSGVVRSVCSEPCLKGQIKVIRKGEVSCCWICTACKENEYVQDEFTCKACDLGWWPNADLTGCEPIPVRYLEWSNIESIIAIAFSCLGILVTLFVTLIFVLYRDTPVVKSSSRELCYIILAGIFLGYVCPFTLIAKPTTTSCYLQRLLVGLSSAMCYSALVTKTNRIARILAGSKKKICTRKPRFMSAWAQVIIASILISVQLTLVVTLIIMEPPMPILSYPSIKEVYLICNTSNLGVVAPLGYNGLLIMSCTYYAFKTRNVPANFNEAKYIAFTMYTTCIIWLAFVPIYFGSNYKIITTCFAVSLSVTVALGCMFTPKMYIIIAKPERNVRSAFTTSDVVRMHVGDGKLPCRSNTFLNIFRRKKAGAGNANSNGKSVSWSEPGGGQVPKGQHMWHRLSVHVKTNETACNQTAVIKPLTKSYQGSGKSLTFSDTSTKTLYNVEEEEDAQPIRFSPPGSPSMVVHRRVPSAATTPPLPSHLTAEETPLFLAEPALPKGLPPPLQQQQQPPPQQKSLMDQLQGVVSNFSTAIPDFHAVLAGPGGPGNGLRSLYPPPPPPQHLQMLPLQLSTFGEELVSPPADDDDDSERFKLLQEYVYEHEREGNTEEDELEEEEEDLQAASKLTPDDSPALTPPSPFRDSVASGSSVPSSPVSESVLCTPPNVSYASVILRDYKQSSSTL
# Chain of Metabotropic glutamate receptor 4 (Q14833 whole entry): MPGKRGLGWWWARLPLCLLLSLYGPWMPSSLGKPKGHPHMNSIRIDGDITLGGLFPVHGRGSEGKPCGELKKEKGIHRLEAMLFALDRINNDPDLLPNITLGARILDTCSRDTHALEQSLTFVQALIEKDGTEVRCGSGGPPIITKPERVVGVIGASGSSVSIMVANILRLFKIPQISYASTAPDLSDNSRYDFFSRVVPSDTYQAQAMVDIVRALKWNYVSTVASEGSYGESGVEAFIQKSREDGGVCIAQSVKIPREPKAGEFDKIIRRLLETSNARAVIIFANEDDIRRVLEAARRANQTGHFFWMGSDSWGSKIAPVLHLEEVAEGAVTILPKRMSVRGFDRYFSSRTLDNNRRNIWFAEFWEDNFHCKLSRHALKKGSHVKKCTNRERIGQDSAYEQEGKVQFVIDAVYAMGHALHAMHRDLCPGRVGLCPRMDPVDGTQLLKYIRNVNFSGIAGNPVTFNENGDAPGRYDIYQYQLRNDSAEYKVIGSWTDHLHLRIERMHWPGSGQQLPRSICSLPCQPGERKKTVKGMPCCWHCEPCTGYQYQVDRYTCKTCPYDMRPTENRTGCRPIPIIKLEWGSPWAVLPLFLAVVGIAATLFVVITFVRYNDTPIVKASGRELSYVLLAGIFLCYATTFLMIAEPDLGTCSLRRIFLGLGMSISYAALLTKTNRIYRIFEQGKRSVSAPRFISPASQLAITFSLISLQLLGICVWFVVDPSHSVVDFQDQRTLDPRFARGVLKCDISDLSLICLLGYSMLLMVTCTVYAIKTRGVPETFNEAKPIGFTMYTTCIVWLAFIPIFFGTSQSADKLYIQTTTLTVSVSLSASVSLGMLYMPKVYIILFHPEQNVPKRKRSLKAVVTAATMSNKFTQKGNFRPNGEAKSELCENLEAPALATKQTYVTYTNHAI
# Chain of Metabotropic glutamate receptor 2 (Q14416 whole entry): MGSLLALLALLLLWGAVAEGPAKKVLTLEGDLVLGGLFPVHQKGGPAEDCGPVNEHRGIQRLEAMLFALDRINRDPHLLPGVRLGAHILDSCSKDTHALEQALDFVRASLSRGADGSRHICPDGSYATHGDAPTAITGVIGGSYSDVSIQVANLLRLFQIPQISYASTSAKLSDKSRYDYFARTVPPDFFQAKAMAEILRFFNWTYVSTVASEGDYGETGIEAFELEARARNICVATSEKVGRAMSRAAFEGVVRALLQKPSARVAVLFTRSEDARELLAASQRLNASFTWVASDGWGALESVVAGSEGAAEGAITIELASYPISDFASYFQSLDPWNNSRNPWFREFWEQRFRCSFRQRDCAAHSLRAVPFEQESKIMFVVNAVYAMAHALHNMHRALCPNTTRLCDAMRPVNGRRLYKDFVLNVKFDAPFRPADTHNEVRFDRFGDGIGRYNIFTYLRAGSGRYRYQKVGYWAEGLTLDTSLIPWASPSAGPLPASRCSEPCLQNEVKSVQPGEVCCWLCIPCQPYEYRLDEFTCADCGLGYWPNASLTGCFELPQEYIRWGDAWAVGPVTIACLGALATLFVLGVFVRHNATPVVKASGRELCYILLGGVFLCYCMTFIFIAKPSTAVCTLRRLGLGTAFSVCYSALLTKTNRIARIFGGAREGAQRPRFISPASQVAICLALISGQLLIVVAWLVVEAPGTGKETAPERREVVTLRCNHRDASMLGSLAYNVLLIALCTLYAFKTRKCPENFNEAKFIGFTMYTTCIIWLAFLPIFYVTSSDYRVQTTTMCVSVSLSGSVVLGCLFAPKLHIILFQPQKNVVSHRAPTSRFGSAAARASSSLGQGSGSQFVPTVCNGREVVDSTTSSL
# Chain of Metabotropic glutamate receptor 5 (P41594 whole entry): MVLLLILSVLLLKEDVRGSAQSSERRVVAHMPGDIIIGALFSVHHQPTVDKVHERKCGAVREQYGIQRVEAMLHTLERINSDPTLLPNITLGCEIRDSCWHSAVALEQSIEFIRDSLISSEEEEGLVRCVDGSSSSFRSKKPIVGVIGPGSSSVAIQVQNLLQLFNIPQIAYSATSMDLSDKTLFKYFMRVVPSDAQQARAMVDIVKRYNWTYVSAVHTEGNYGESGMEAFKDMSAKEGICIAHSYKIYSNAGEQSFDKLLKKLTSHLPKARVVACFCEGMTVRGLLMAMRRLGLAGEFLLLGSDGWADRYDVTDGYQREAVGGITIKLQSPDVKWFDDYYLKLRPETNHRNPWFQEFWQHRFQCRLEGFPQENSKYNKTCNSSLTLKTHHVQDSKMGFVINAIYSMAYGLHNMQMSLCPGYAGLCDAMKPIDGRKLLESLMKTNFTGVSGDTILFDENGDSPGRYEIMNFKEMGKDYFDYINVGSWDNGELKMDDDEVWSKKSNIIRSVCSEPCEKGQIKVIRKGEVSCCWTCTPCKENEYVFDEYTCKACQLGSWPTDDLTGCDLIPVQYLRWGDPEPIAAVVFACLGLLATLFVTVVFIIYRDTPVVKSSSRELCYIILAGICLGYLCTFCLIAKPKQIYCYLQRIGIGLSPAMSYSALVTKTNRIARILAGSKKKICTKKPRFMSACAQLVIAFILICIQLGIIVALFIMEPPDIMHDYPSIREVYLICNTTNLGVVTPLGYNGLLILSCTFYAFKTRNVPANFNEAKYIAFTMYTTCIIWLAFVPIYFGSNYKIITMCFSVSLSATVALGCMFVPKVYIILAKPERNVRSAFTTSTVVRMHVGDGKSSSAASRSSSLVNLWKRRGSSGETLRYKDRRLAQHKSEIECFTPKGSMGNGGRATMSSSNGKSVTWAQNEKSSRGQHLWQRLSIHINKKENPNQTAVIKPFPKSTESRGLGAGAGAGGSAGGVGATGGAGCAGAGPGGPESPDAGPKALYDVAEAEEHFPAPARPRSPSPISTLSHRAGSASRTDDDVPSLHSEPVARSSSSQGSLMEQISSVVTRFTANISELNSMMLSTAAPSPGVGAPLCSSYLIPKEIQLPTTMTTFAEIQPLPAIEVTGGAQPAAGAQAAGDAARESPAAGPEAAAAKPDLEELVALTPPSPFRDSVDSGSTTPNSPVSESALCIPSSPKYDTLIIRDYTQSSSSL
Activity (Rattus norvegicus),Ki [1],Ki [2],logKi [3],Ki (Glutamate NMDA receptor),Ki [4],Ki [5],Ki [6],Ki [7],Activity [8],SMILES
inactive,> 300 µM,> 1000 µM,2.48,> 300 µM,> 1 mM,> 300 µM,> 300 µM,> 1000 µM,inactive,N[C@@H](CC12CC(C(=O)O)(C1)C2)C(=O)O
inactive,> 300 µM,> 1000 µM,1.46,29 µM,> 1 mM,336 µM,> 300 µM,210 µM,inactive,N[C@H](CC12CC(C(=O)O)(C1)C2)C(=O)O
,,,,,,,,,103 nM,O=C(O)[C@H]1CN(CCCP(=O)(O)O)CCN1

SMILES,Activity (Rattus norvegicus),Ki [1],Ki [2],logKi [3],Ki (Glutamate NMDA receptor),Ki [4],Ki [5],Ki [6],Ki [7],Activity [8]
N[C@@H](CCP(=O)(O)O)C(=O)O,,> 1000 µM,0.16 µM,,> 300 µM,> 1 mM,> 1000 µM,> 1000 µM,> 1000 µM,
